Data set [1] can be described thus: Metabolic stability in aqueous ammonium carbonate solution assessed as trypsin/chymotrypsin (unknown origin)-mediated drug degradation by measuring half life at 0.05 ug/ml incubated in shaking conditions in presence of trypsin/chymotrpsin and measured for 48 hrs by RP-HPLC analysis. The conditions noted are these: human. In kind it is ADME.
A short description of data set [2]: Antagonist activity at ComD1 receptor in Streptococcus pneumoniae D39 harboring pcomX/lacZ reporter gene assessed as inhibiton of CSP1-stimulated maximum signal preincubated for 30 mins followed by 50 nM CSP1 addition by ONPG based beta-galactosidase assay. An outline of the steps: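 Comx-lacZ β-gal reporter inhibition in D39 (ComD1, CSP1 50 nM) or TIGR4 (ComD2, CSP2 250 nM). Peptides tested over a range of concentrations against the stimulating CSP. Miller units normalized to CSP alone. IC50 given with 95% confidence interval.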
On the technique in general: A reporter such as luciferase makes a cellular process visible.

Data set [3] can be described thus: Metabolic stability in human plasma at 0.33 mM measured for 3 hrs by RP-HPLC analysis. In kind it is ADME, cell-free. As to conditions: 330 µM.
Data set [4] relates to Streptococcus pneumoniae D39. As to the kind of experiment: Agonist activity at ComD1 receptor in Streptococcus pneumoniae D39 harboring pcomX/lacZ reporter gene at 10 uM incubated for 30 mins by ONPG based beta-galactosidase assay relative to native CSP1. An outline of the steps:
(§1)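 Single-dose screen of synthetic peptide at 10 μM in wild-type reporter strains (D39 for ComD1, TIGR4 for ComD2) producing their own CSP and carrying lacZ under the comX promoter. β-gal activity in Miller units normalized to native CSP (CSP1 or CSP2, 100%); DMSO 0%. Triplicates over three separate trials.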

Data set [5] relates to Streptococcus pneumoniae TIGR4. As to the kind of experiment: Agonist activity at ComD2 receptor in Streptococcus pneumoniae TIGR4 harboring pcomX/lacZ reporter gene at 10 uM incubated for 30 mins by ONPG based beta-galactosidase assay relative to native CSP2. Summed up: as §1
Data set [6] deals with Streptococcus pneumoniae D39. Nature of the data set: Antagonist activity at ComD1 receptor in Streptococcus pneumoniae D39 harboring pcomX/lacZ reporter gene assessed as inhibiton of CSP1-stimulated maximum signal at 10 uM preincubated for 30 mins followed by 50 nM CSP1 addition by ONPG based beta-galactosidase assay relative to native CSP1. An outline of the steps: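 Inhibition screen: peptides at 10 μM against CSP1 50 nM (D39, ComD1) or CSP2 250 nM (TIGR4, ComD2), in comX-lacZ reporter strains. β-gal Miller units normalized to CSP alone (100%) and DMSO (0%). Triplicates over three separate trials.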

Data set [7] is described as follows: Agonist activity at ComD2 receptor in Streptococcus pneumoniae TIGR4 harboring pcomX/lacZ reporter gene incubated for 30 mins by ONPG based beta-galactosidase assay. An outline of the steps: (§2)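 Dose-response in wild-type lacZ reporter strains (comX promoter; D39 for ComD1, TIGR4 for ComD2) producing native CSP. Peptides tested over a range of concentrations. β-gal read-out (Miller units) normalized to native CSP. EC50 reported with 95% confidence interval.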

A short description of data set [8]: Solubility of the compound in ammonium carbonate solution at pH 8. In kind it is physicochemical. As to conditions: buffer.
A short description of data set [9]: Agonist activity at ComD1 receptor in Streptococcus pneumoniae D39 harboring pcomX/lacZ reporter gene incubated for 30 mins by ONPG based beta-galactosidase assay. Summed up:
as §2

Active and inactive are the calls of the source. The rule behind the calls is not given here. Non-standard residues stand in square brackets, D forms with d. Residues, ends and D or L forms follow the SMILES beside them. NMeR = CN[C@@H](CCCNC(=N)N)C(=O)O; NMeF = CN[C@@H](Cc1ccccc1)C(=O)O; NMeI = CC[C@H](C)[C@H](NC)C(=O)O; NMeD = CN[C@@H](CC(=O)O)C(=O)O; NMeL = CN[C@@H](CC(C)C)C(=O)O; NMeS = CN[C@@H](CO)C(=O)O A value given as a limit tells only on which side of the number the result lay.

On to `CC[C@H](C)[C@H](NC(=O)[C@H](Cc1ccccc1)NC(=O)[C@H](CC(=O)O)NC(=O)[C@H](CCCNC(=N)N)NC(=O)[C@H](Cc1ccccc1)NC(=O)[C@H](Cc1ccccc1)NC(=O)[C@H](CCCCN)NC(=O)[C@H](CO)NC(=O)[C@H](CC(C)C)NC(=O)[C@H](CCCNC(=N)N)NC(=O)[C@H](CCSC)NC(=O)[C@H](C)N)C(=O)N[C@@H](CC(C)C)C(=O)N(C)[C@@H](CCC(N)=O)C(=O)N[C@@H](CCCNC(=N)N)C(=O)N[C@@H](CCCCN)C(=O)N[C@@H](CCCCN)C(=O)O`, for which the half-life (as a rule, the time in which the quantity being followed falls by half) at 0.05 ug/ml in data set [1] was 360 min. In data set [2], the half-inhibitory concentration (IC50) (commonly the concentration that inhibits the measured activity by half) amounted to 370 nM. Besides, the Stability entry in [3] is given as “Stable”.
`CC[C@H](C)[C@H](NC(=O)[C@H](Cc1ccccc1)NC(=O)[C@H](CC(=O)O)NC(=O)[C@H](CCCNC(=N)N)NC(=O)[C@H](Cc1ccccc1)NC(=O)[C@H](Cc1ccccc1)NC(=O)[C@H](CCCCN)N(C)C(=O)[C@H](CO)NC(=O)[C@H](CC(C)C)NC(=O)[C@H](CCCNC(=N)N)NC(=O)[C@H](CCSC)NC(=O)[C@H](C)N)C(=O)N[C@@H](CC(C)C)C(=O)N[C@@H](CCC(N)=O)C(=O)N[C@@H](CCCNC(=N)N)C(=O)N[C@@H](CCCCN)C(=O)N[C@@H](CCCCN)C(=O)O`: the half-life at 0.05 ug/ml in [1] is 120 min. Besides, the half-inhibitory concentration (IC50) in data set [2] worked out at 48 nM. For the same compound, the Stability result in data set [3] was “Unstable”.
Regarding `CC[C@H](C)[C@H](NC(=O)[C@H](Cc1ccccc1)NC(=O)[C@H](CC(=O)O)NC(=O)[C@H](CCCNC(=N)N)NC(=O)[C@H](Cc1ccccc1)NC(=O)[C@H](Cc1ccccc1)NC(=O)[C@H](CCCCN)N(C)C(=O)[C@H](CO)NC(=O)[C@H](CC(C)C)NC(=O)[C@H](CCCNC(=N)N)NC(=O)[C@H](CCSC)NC(=O)[C@H](C)N)C(=O)N[C@@H](CC(C)C)C(=O)N(C)[C@@H](CCC(N)=O)C(=O)N[C@@H](CCCNC(=N)N)C(=O)N[C@@H](CCCCN)C(=O)N[C@@H](CCCCN)C(=O)O`, the half-life at 0.05 ug/ml in data set [1] was 360 min. Moreover, in data set [2], the IC50 is 360 nM. Also, the Stability result in data set [3] is “Unstable”.
Take `CC[C@H](C)[C@H](NC(=O)[C@H](CCCNC(=N)N)NC(=O)[C@H](CCSC)NC(=O)[C@@H](N)CCC(=O)O)C(=O)N[C@@H](CO)C(=O)N(C)[C@@H](CCCNC(=N)N)C(=O)N[C@H](C(=O)N[C@H](C(=O)N[C@@H](CC(C)C)C(=O)N[C@@H](CC(=O)O)C(=O)N[C@@H](Cc1ccccc1)C(=O)N[C@@H](CC(C)C)C(=O)N[C@@H](Cc1ccccc1)C(=O)O)[C@@H](C)CC)[C@@H](C)CC` (H-EMRIS[NMeR]IILDFLF-OH): in data set [4], the result was inactive. The compound further displayed an Activity in [5] of more than 75%. For the same compound, in data set [6], the inhibition entry was “inactive”. The EC50 (in general, the concentration that produces a half-maximal response) in data set [7] worked out at 560 nM. The solubility entry in [8] was “Insoluble”.
As for `CC[C@H](C)[C@H](NC(=O)[C@H](CCCNC(=N)N)NC(=O)[C@H](CO)N(C)C(=O)[C@@H](NC(=O)[C@H](CCCNC(=N)N)NC(=O)[C@H](CCSC)NC(=O)[C@@H](N)CCC(=O)O)[C@@H](C)CC)C(=O)N[C@H](C(=O)N[C@@H](CC(C)C)C(=O)N[C@@H](CC(=O)O)C(=O)N[C@@H](Cc1ccccc1)C(=O)N[C@@H](CC(C)C)C(=O)N[C@@H](Cc1ccccc1)C(=O)O)[C@@H](C)CC` (H-EMRI[NMeS]RIILDFLF-OH), the outcome in data set [4] was inactive. In [5], this compound came in with an Activity of more than 75%. Besides, the inhibition entry in [6] is “inactive”. In data set [7], this compound displayed a 50% effective concentration (EC50) of 550 nM. For the same compound, in [8], the solubility entry is “Insoluble”.
As to `CC[C@H](C)[C@H](NC(=O)[C@H](Cc1ccccc1)NC(=O)[C@H](CC(=O)O)NC(=O)[C@H](CCCNC(=N)N)NC(=O)[C@H](Cc1ccccc1)NC(=O)[C@H](Cc1ccccc1)NC(=O)[C@H](CCCCN)NC(=O)[C@H](CO)NC(=O)[C@H](CC(C)C)NC(=O)[C@H](CCCNC(=N)N)NC(=O)[C@H](CCSC)NC(=O)[C@@H](N)CCC(=O)O)C(=O)N[C@@H](CC(C)C)C(=O)N[C@@H](CCC(N)=O)C(=O)N(C)[C@@H](CCCNC(=N)N)C(=O)O` (H-EMRLSKFFRDFILQ[NMeR]-OH), the Activity in data set [4] and in data set [5] was more than 75% each time. The figures for the EC50 in data set [7] and in data set [9] were more than 1000 nM and 130 nM, respectively.
Take `CC[C@H](C)[C@H](NC(=O)[C@H](Cc1ccccc1)NC(=O)[C@H](CC(=O)O)NC(=O)[C@H](CCCNC(=N)N)NC(=O)[C@H](Cc1ccccc1)NC(=O)[C@H](Cc1ccccc1)NC(=O)[C@H](CCCCN)NC(=O)[C@H](CO)NC(=O)[C@H](CC(C)C)NC(=O)[C@H](CCCNC(=N)N)NC(=O)[C@H](CCSC)NC(=O)[C@@H](N)CCC(=O)O)C(=O)N(C)[C@@H](CC(C)C)C(=O)N[C@@H](CCC(N)=O)C(=O)N[C@@H](CCCNC(=N)N)C(=O)O` (H-EMRLSKFFRDFI[NMeL]QR-OH): the result in [4] and in data set [5] was inactive. Further, the half-maximal effective concentration (EC50) in data set [9] is more than 1000 nM.
Turning to `CC[C@H](C)[C@H](NC(=O)[C@H](Cc1ccccc1)NC(=O)[C@H](CC(=O)O)N(C)C(=O)[C@H](CCCNC(=N)N)NC(=O)[C@H](Cc1ccccc1)NC(=O)[C@H](Cc1ccccc1)NC(=O)[C@H](CCCCN)NC(=O)[C@H](CO)NC(=O)[C@H](CC(C)C)NC(=O)[C@H](CCCNC(=N)N)NC(=O)[C@H](CCSC)NC(=O)[C@@H](N)CCC(=O)O)C(=O)N[C@@H](CC(C)C)C(=O)N[C@@H](CCC(N)=O)C(=O)N[C@@H](CCCNC(=N)N)C(=O)O` (H-EMRLSKFFR[NMeD]FILQR-OH), the outcome in [4] was inactive. The Activity in data set [5] was more than 75%. Also, the concentration for a half-maximal effect (EC50) in [7] and in data set [9] was more than 1000 nM throughout.
As to `CC[C@H](C)[C@H](NC(=O)[C@H](Cc1ccccc1)NC(=O)[C@H](CC(=O)O)NC(=O)[C@H](CCCNC(=N)N)NC(=O)[C@H](Cc1ccccc1)N(C)C(=O)[C@H](Cc1ccccc1)NC(=O)[C@H](CCCCN)NC(=O)[C@H](CO)NC(=O)[C@H](CC(C)C)NC(=O)[C@H](CCCNC(=N)N)NC(=O)[C@H](CCSC)NC(=O)[C@@H](N)CCC(=O)O)C(=O)N[C@@H](CC(C)C)C(=O)N[C@@H](CCC(N)=O)C(=O)N[C@@H](CCCNC(=N)N)C(=O)O` (H-EMRLSKF[NMeF]RDFILQR-OH), the Activity in [4] was more than 75%. Also, in data set [5], the result was inactive. Also, in [9], the EC50 is more than 1000 nM.
Consider `CC[C@H](C)[C@H](NC(=O)[C@H](Cc1ccccc1)NC(=O)[C@H](CC(=O)O)NC(=O)[C@H](CCCNC(=N)N)NC(=O)[C@H](Cc1ccccc1)NC(=O)[C@H](Cc1ccccc1)NC(=O)[C@H](CCCCN)NC(=O)[C@H](CO)N(C)C(=O)[C@H](CC(C)C)NC(=O)[C@H](CCCNC(=N)N)NC(=O)[C@H](CCSC)NC(=O)[C@@H](N)CCC(=O)O)C(=O)N[C@@H](CC(C)C)C(=O)N[C@@H](CCC(N)=O)C(=O)N[C@@H](CCCNC(=N)N)C(=O)O` (H-EMRL[NMeS]KFFRDFILQR-OH), for which the Activity in data set [4] and in data set [5] was more than 75% in each case. The concentration for a half-maximal effect (EC50) in data set [7] was more than 1000 nM; in data set [9], 280 nM.
As to `CC[C@H](C)[C@H](NC(=O)[C@H](CCCNC(=N)N)NC(=O)[C@H](CO)NC(=O)[C@H]([C@@H](C)CC)N(C)C(=O)[C@H](CCCNC(=N)N)NC(=O)[C@H](CCSC)NC(=O)[C@@H](N)CCC(=O)O)C(=O)N[C@H](C(=O)N[C@@H](CC(C)C)C(=O)N[C@@H](CC(=O)O)C(=O)N[C@@H](Cc1ccccc1)C(=O)N[C@@H](CC(C)C)C(=O)N[C@@H](Cc1ccccc1)C(=O)O)[C@@H](C)CC` (H-EMR[NMeI]SRIILDFLF-OH), the outcome in [4] was inactive. The Activity in [5] is more than 75%. Moreover, the inhibition entry in data set [6] was “inactive”. In [7], the concentration giving a half-maximal response (EC50) was more than 1000 nM. In data set [8], the solubility result is “Insoluble”.
Take `CC[C@H](C)[C@H](NC(=O)[C@H](Cc1ccccc1)NC(=O)[C@H](CC(=O)O)NC(=O)[C@H](CCCNC(=N)N)NC(=O)[C@H](Cc1ccccc1)NC(=O)[C@H](Cc1ccccc1)NC(=O)[C@H](CCCCN)NC(=O)[C@H](CO)NC(=O)[C@H](CC(C)C)N(C)C(=O)[C@H](CCCNC(=N)N)NC(=O)[C@H](CCSC)NC(=O)[C@@H](N)CCC(=O)O)C(=O)N[C@@H](CC(C)C)C(=O)N[C@@H](CCC(N)=O)C(=O)N[C@@H](CCCNC(=N)N)C(=O)O` (H-EMR[NMeL]SKFFRDFILQR-OH): the Activity in data set [4] is more than 75%. Moreover, the outcome in [5] was inactive. The EC50 in data set [9] is 280 nM.
As to H-EMRLSKFFRDFILQR-OH, the concentration giving a half-maximal response (EC50) in data set [7] was more than 1000 nM; in [9], 8.1 nM. In addition, the half-life at 0.05 ug/ml in data set [1] is 240 min.
